The record followed here is ChEMBL document CHEMBL1157359, “Binding of ceftobiprole and comparators to the penicillin-binding proteins of Escherichia coli, Pseudomonas aeruginosa, Staphylococcus aureus, and Streptococcus pneumoniae” (Antimicrob Agents Chemother, 2007).

Assay [1] can be described thus: Inhibition of bocillin FL binding to penicillin-susceptible Streptococcus pneumoniae OC 8865 penicillin-binding protein 1a. The gist of the method: (§1)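 Whole S. pneumoniae cells were used rather than isolated membranes. Cells were competed with drug and then labeled with Bocillin FL, and PBP bands were visualized by fluorescence imaging. IC50 is the drug concentration that inhibits Bocillin FL binding to each PBP by 50% relative to a no-drug control.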

A short description of assay [2]: Inhibition of bocillin FL binding to penicillin-resistant Streptococcus pneumoniae OC 8819 penicillin-binding protein 2a. The gist of the method: as §1
The nature of assay [3]: Inhibition of bocillin FL binding to penicillin-susceptible Streptococcus pneumoniae OC 8865 penicillin-binding protein 2x. The gist of the method:
as §1

In assay [4] the test system is Streptococcus pneumoniae. Put plainly: Antibacterial activity against penicillin-susceptible Streptococcus pneumoniae OC 8865 by CLSI method. Format: functional.
In assay [5] the target is T1, Penicillin-binding protein 3 (Staphylococcus aureus, UniProt Q5D1F0).
T1 sequence (Q5D1F0 whole entry): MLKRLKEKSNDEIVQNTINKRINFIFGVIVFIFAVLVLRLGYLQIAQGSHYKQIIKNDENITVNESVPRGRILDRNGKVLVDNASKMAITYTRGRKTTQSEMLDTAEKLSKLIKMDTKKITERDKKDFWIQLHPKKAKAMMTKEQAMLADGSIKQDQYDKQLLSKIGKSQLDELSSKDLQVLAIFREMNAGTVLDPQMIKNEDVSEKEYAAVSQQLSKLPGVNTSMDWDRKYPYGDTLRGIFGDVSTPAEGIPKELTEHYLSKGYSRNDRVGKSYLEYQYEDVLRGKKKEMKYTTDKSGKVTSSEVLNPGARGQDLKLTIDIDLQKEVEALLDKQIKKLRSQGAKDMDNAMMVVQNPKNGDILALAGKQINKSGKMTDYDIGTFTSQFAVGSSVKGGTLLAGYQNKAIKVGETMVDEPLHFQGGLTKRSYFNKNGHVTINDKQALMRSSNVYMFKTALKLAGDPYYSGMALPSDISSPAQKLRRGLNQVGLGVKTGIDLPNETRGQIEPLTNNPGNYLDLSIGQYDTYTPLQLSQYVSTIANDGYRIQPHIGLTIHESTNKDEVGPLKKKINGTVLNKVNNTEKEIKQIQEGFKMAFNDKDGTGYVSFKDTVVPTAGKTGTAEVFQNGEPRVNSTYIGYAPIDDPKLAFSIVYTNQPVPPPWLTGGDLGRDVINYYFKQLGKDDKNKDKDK
In words: Inhibition of bocillin FL binding to methicillin-susceptible Staphylococcus aureus ATCC 29213 penicillin-binding protein 3. The gist of the method: (§2)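 Isolated S. aureus ATCC 29213 PBPs exposed to drug over 0.001 μg/ml to 50 μg/ml, followed by Bocillin FL labeling and fluorescence imaging. IC50 is 50% inhibition of Bocillin FL binding relative to no-drug control.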

Assay [6] deals with T2, Penicillin-binding protein 2 (Staphylococcus aureus, UniProt Q53729).
T2 sequence (Q53729 whole entry): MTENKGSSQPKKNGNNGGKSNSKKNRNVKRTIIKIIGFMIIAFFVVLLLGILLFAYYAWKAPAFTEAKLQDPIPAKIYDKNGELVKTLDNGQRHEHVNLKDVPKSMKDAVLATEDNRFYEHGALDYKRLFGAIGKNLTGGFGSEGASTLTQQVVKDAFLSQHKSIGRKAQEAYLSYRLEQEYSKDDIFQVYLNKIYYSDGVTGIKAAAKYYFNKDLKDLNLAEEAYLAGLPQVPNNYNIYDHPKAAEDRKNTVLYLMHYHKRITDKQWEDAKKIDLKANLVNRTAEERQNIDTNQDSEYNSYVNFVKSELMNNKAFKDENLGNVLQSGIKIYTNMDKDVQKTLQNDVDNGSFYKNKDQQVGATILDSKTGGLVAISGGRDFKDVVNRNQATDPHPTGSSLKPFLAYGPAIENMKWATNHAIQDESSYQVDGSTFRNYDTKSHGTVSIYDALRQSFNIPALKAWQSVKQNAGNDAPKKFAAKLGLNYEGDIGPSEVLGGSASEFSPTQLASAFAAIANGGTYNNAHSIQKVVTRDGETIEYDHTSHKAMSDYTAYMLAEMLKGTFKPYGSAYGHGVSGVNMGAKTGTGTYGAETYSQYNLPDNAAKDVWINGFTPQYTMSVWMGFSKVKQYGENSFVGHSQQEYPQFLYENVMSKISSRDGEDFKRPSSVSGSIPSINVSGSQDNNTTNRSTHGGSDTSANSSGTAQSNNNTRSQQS
Put plainly: Inhibition of bocillin FL binding to methicillin-susceptible Staphylococcus aureus ATCC 29213 penicillin-binding protein 2. The gist of the method:
as §2

Assay [7] in a line: Inhibition of bocillin FL binding to penicillin-susceptible Streptococcus pneumoniae OC 8865 penicillin-binding protein 3. The method in brief:
as §1

Assay [8] addresses T3, Penicillin-binding protein 1 (Staphylococcus aureus, UniProt Q53725).
T3 sequence (Q53725 whole entry): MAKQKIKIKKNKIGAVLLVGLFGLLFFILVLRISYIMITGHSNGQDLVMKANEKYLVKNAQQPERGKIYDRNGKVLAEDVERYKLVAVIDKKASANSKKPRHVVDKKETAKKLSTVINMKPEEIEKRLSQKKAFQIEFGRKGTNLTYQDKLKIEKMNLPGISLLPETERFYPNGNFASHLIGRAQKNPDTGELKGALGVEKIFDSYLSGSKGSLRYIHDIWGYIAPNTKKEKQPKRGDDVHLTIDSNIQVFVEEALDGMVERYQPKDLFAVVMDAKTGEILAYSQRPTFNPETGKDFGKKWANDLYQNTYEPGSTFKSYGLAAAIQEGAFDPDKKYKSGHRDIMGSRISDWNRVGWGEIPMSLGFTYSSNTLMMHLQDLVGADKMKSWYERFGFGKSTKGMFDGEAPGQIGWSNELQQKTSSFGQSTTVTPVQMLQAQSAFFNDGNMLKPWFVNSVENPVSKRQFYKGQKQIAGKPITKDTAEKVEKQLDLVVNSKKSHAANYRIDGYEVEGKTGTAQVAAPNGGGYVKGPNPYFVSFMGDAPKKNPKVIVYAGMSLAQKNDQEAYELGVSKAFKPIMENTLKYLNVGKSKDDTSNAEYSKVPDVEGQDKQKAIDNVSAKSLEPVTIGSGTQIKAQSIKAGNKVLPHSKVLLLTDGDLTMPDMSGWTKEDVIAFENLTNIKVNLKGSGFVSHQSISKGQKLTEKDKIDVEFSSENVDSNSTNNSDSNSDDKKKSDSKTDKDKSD
In words: Inhibition of bocillin FL binding to methicillin-susceptible Staphylococcus aureus ATCC 29213 penicillin-binding protein 1. The method in brief:
as §2

Assay [9] can be described thus: Inhibition of bocillin FL binding to Pseudomonas aeruginosa PAO1 penicillin-binding protein 4. The method in brief:
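P. aeruginosa PAO1 PBPs were isolated and competed with 10 drug concentrations from 0.06 μg/ml to 32 μg/ml before Bocillin FL labeling. Bands were detected by fluorescence imaging. IC50 was taken as 50% inhibition of Bocillin FL binding versus the no-drug sample.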

The nature of assay [10]: Inhibition of bocillin FL binding to Pseudomonas aeruginosa PAO1 penicillin-binding protein 5/6. The method in brief: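 Isolated P. aeruginosa PAO1 PBPs; drug added at 10 concentrations, 0.06 μg/ml to 32 μg/ml, before Bocillin FL labeling. Labeled PBPs imaged. IC50 is the drug level cutting Bocillin FL binding by 50% versus a no-drug sample.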

In brackets after ≈: the same amount, converted by molar mass.

One may read the IC50 as the point on the concentration scale where inhibition reaches its midpoint. The term MIC denotes the smallest concentration in the dilution series that meets the test's criterion for growth inhibition. High values mean a less susceptible organism, low ones a more susceptible organism.

With `CO/N=C(\C(=O)N[C@@H]1C(=O)N2C(C(=O)O)=C(CSc3nc(=O)c(O)nn3C)CS[C@H]12)c1csc(N)n1` (stereo in doubt) [CEFTRIAXONE], the IC50 in [1] is 0.01 µg/mL (≈ 0.018 µM); in assay [2], 0.5 µg/mL (≈ 0.902 µM); in [3], 0.03 µg/mL (≈ 0.0541 µM); in [5] it was 1800 nM; in [6], 180 nM; in [7], 0.02 µg/mL (≈ 0.0361 µM). This compound had a concentration for half-maximal inhibition (IC50) in assay [8] of 902 nM. Moreover, 0.03 µg/mL (≈ 0.0541 µM) was the least that counted as inhibitory in assay [4] (MIC).
Turning to `Nc1nc(/C(=N/O)C(=O)N[C@@H]2C(=O)N3C(C(=O)O)=C(/C=C4\CCN([C@@H]5CCNC5)C4=O)CS[C@H]23)ns1` [CEFTOBIPROLE], the IC50 in [1] was 0.03 µg/mL (≈ 0.0561 µM); in assay [2], 0.1 µg/mL (≈ 0.187 µM); in [3] it was 0.01 µg/mL (≈ 0.0187 µM); in [9], 0.2 µg/mL (≈ 0.374 µM); in [10], above 32 µg/mL; in [5] it was 93.5 nM. For the same compound, the IC50 was 935 nM in [6], 0.02 µg/mL (≈ 0.0374 µM) in assay [7] and 187 nM in assay [8]. Also, the MIC in assay [4] was 0.008 µg/mL (≈ 0.015 µM).
On to `CC(C)(O/N=C(\C(=O)N[C@@H]1C(=O)N2C(C(=O)[O-])=C(C[n+]3ccccc3)CS[C@H]12)c1csc(N)n1)C(=O)O` [CEFTAZIDIME], for which the IC50 in assay [9] was 2 µg/mL (≈ 3.66 µM); in assay [10], above 32 µg/mL.
